Results published in ChEMBL document CHEMBL1132490, “Improving the nicotinic pharmacophore with a series of (Isoxazole)methylene-1-azacyclic compounds: synthesis, structure-activity relationship, and molecular modeling” (J Med Chem, 1999).

Experiments:
[1] = target: Neuronal acetylcholine receptor; test: In vitro displacement of [3H]methylcarbamylcholine from nicotinic acetylcholine receptor in rat brain cortex; assay type: tissue-based
Method in brief: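 Male Mol:WIST rat cerebral cortex (fresh or frozen), homogenised in 50 mM Tris-HCl pH 7.4 with 120 mM NaCl, 5 mM KCl, 2 mM CaCl2, 1 mM MgCl2, spun 40000g 10 min; pellet resuspended. Incubated with [3H]MCC (2 nM final) and test salt, 60 min at 0 °C; GF/B filtration (0.5% PEI), scintillation counting. IC50 by nonlinear regression.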

[2] = target: Muscarinic acetylcholine receptor; test: In vitro displacement of [3H]oxotremorine-M from muscarinic acetylcholine receptor in rat brain cortex; assay type: tissue-based

Compound	IC50 [1]	IC50 [2]
Cc1cc(/C=C2/CCN(C)C2)on1	783 nM	4420 nM
Cc1cc(/C=C2/CN3CCCC2C3)on1 (configuration not stated)	53 nM	1570 nM
Cc1cc(/C=C2\CCN(C)C2)on1	> 1000 nM	15700 nM
Cc1cc(/C=C2\CCCNC2)on1	> 1000 nM	6950 nM
COCc1cc(/C=C2/CN3CCC2CC3)on1	> 1000 nM	4000 nM
Cc1cc(/C=C2\CCCN(C)C2)on1	> 1000 nM	9540 nM
CC(C)c1cc(/C=C2/CN3CCC2CC3)on1	> 1000 nM	2280 nM
CCc1cc(/C=C2\CN3CCC2CC3)on1	100 nM	566 nM
Cc1cnoc1/C=C1\CN2CCC1C2 (configuration not stated)	0.32 nM	19 nM
CC(C)c1cc(/C=C2\CN3CCC2CC3)on1	107 nM	911 nM
C/C(=C1/CN2CCC1CC2)c1cc(C)no1	715 nM	2263 nM
Cc1cc(/C=C2/CCCNC2)on1	87 nM	7220 nM
Cc1cc(/C=C2/CCNC2)on1	> 1000 nM	3290 nM
Cc1cc(/C=C2/CN3CCC2C3)on1 (configuration not stated)	23 nM	1020 nM
Cc1cc(/C=C2\CN3CCC2C3)on1 (configuration not stated)	29 nM	276 nM
Cc1cc(/C=C2/CN3CCC2CC3)on1	504 nM	1810 nM
CCCc1cc(/C=C2/CN3CCC2CC3)on1	> 1000 nM	1930 nM
COCc1cc(/C=C2\CN3CCC2CC3)on1	218 nM	1470 nM
C(=C1/CN2CCC1CC2)/c1ccno1	1.65 nM	312 nM
Cc1cnoc1/C=C1\CN2CCC1CC2	3.2 nM	418 nM
Cc1cc(/C(F)=C2\CN3CCC2CC3)on1	255 nM	1450 nM
CCc1cc(/C=C2/CN3CCC2CC3)on1	> 1000 nM	867 nM
Cc1noc(/C=C2/CN3CCC2CC3)c1C	> 1000 nM	373 nM
Cc1cc(C=C2CNC2)on1	> 1000 nM	19300 nM
Cc1cc(/C=C2/CCCN(C)C2)on1	> 1000 nM	5760 nM
CCCc1cc(/C=C2\CN3CCC2CC3)on1	167 nM	852 nM
Cc1cc(/C=C2\CN3CCC2CC3)on1	3.9 nM	658 nM
Cc1cc(/C=C2\CN3CCCC2C3)on1 (configuration not stated)	130 nM	898 nM
Clc1ccc(C2CC3CCC2N3)cn1 (racemic) [EPIBATIDINE]	–	> 1 nM
